In one data set the test system is Mus musculus. Description: Toxicity in mouse allografted with mouse L1210 cells at 15 to 525 mg/kg, ip qd administered every 3 days for 7 days. The note with it: in vivo. Also on record: dose 15-525 mg/kg, route intraperitoneal. The format is organism-based. In outline:
(§1)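 Mice inoculated ip with 10^5 L1210 cells on day 0. Test agents injected ip in 10% Tween 80 on days 1, 4 and 7; doses 15 to 525 mg/kg. Positive control given as disodium salt in aqueous solution. Test groups of 5, control groups of 10-15. Median survival scored; %ILS = 100 × (T − C)/C.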

The subject of data set [1] is L1210. Nature of the data set: Antitumor activity against mouse L1210 cells allografted in mouse assessed as increase in life span at 15 to 525 mg/kg, ip qd administered every 3 days for 7 days. Format: functional, organism-based. In outline:
as §1

For data set [2], the system named is Serum. Nature of the data set: Prodrug conversion in rat whole serum assessed as formation of methotrexate at 0.006 g measured up to 24 hrs by TLC analysis. The format is ADME. The gist of the method: (§2)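 Fresh rat serum 0.9 mL plus compound 0.006 g in 0.1 mL Me2SO, incubated at 37 °C with gentle shaking for up to 24 h. Cooled on ice, diluted 1.5-fold with methanol to precipitate protein, centrifuged. Supernatant run on fluorescent cellulose TLC developed with 0.5 M phosphate buffer pH 7.4 to detect parent compound and metabolites.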

In data set [3] the test system is L1210. Nature of the data set: Antitumor activity against mouse L1210 cells allografted in mouse assessed as median survival time at 25 mg/kg, ip qd administered every 3 days for 7 days. Format: functional. The note with it: route intraperitoneal. In outline: (§3)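 Mice were inoculated ip with 10^5 L1210 leukemia cells on day 0. Dosing was ip on days 1, 4 and 7 in 10% Tween 80, with the methotrexate disodium salt in water, over 15–525 mg/kg. Survival was recorded in days as the range and median per group, with 5 treated and 10-15 untreated controls.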

For data set [4], the system named is L1210. Description: Antitumor activity against mouse L1210 cells allografted in mouse assessed as increase in life span at 200 mg/kg, ip qd administered every 3 days for 7 days relative to control. The note with it: route intraperitoneal. The format is functional. The gist of the method: (§4)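 L1210 cells (10^5) implanted ip in mice on day 0. Compounds given ip in 10% Tween 80 on days 1, 4 and 7, at doses from 15 to 525 mg/kg. Methotrexate was given as the disodium salt in aqueous solution. Groups had 5 treated and 10-15 control animals. %ILS = 100 × (T − C)/C, where T and C are median survival days of treated and control mice.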

In another data set the test system is Plasma. Description: Prodrug conversion in mouse plasma assessed as formation of methotrexate at 100 mg/kg, ip measured after 6 to 24 hrs by TLC analysis. Format: ADME, organism-based. Also noted: dose 100 mg/kg, route intraperitoneal. Particulars: in vivo. In outline:
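Normal mice received a single ip dose of 100 mg/kg in 10% Tween 80. One animal was killed at 6 h and one at 24 h. Blood was taken by ocular puncture with a heparinized syringe and the red cells spun down. Plasma 0.2 mL was cooled on ice and diluted with methanol 0.4 mL to precipitate protein, then centrifuged. Analysed by cellulose TLC developed in 0.5 M phosphate buffer pH 7.4.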

Data set [5] has as its system L1210. Nature of the data set: Antitumor activity against mouse L1210 cells allografted in mouse assessed as increase in life span at 50 mg/kg, ip qd administered every 3 days for 7 days relative to control. Format: functional. The note with it: route intraperitoneal. In outline: as §4
In another data set the test system is CCRF-CEM. Description: Cytotoxicity against human CCRF-CEM cells assessed as growth inhibition. The format is functional. Particulars: read-out: ID50 (the source's name).
The subject of data set [6] is L1210. Description: Antitumor activity against mouse L1210 cells allografted in mouse assessed as median survival time at 200 mg/kg, ip qd administered every 3 days for 7 days. The note with it: route intraperitoneal. Format: functional. The gist of the method:
as §3

Data set [7] relates to L1210. Description: Antitumor activity against mouse L1210 cells allografted in mouse assessed as increase in life span at 400 mg/kg, ip qd administered every 3 days for 7 days relative to control. The note with it: route intraperitoneal. Format: functional. In outline: as §4
The test system of data set [8] is L1210. Nature of the data set: Antitumor activity against mouse L1210 cells allografted in mouse assessed as median survival time at 150 mg/kg, ip qd administered every 3 days for 7 days. The format is functional. Particulars: route intraperitoneal. The gist of the method: as §3
Data set [9] relates to L1210. Description: Antitumor activity against mouse L1210 cells allografted in mouse assessed as increase in life span at 150 mg/kg, ip qd administered every 3 days for 7 days relative to control. Format: functional. Particulars: route intraperitoneal. The gist of the method: as §4
For data set [10], the system named is L1210. Nature of the data set: Antitumor activity against mouse L1210 cells allografted in mouse assessed as median survival time at 400 mg/kg, ip qd administered every 3 days for 7 days. Particulars: route intraperitoneal. Format: functional. The gist of the method:
as §3

The nature of data set [11]: Cytotoxicity against RBL cells assessed as growth inhibition. The format is functional. Particulars: Rattus norvegicus, read-out: ID50 (the source's name).
Data set [12] deals with L1210. Nature of the data set: Antitumor activity against mouse L1210 cells allografted in mouse assessed as increase in life span at 100 mg/kg, ip qd administered every 3 days for 7 days relative to control. Format: functional. Particulars: route intraperitoneal. In outline:
as §4

In data set [13] the test system is L1210. Nature of the data set: Antitumor activity against mouse L1210 cells allografted in mouse assessed as increase in life span at 25 mg/kg, ip qd administered every 3 days for 7 days relative to control. Format: functional. Particulars: route intraperitoneal. In outline:
as §4

The test system of data set [14] is L1210. Description: Antitumor activity against mouse L1210 cells allografted in mouse assessed as median survival time at 100 mg/kg, ip qd administered every 3 days for 7 days. The format is functional. The note with it: route intraperitoneal. The gist of the method: as §3
For data set [15], the system named is L1210. Description: Antitumor activity against mouse L1210 cells allografted in mouse assessed as median survival time at 50 mg/kg, ip qd administered every 3 days for 7 days. Particulars: route intraperitoneal. Format: functional. In outline:
as §3

In the next data set the test system is Liver. Description: Prodrug conversion in mouse liver assessed as formation of methotrexate at 100 mg/kg, ip measured after 6 to 24 hrs by TLC analysis. The format is ADME, organism-based. Also noted: dose 100 mg/kg, route intraperitoneal. The note with it: in vivo.
Data set [16] deals with L1210. Nature of the data set: Antitumor activity against mouse L1210 cells allografted in mouse assessed as increase in life span at 7 mg/kg, sc administered daily up to death started on day 5 post tumor implantation relative to control. The format is functional. Particulars: 120 h, route subcutaneous.
For data set [17], the target named is Dihydrofolate reductase (Lactobacillus casei) (UniProt P00381). Nature of the data set: Inhibition of methotrexate-resistant Lactobacillus casei ATCC 7469 dihydrofolate reductase. Particulars: Lacticaseibacillus casei.
Chain of Dihydrofolate reductase (Lactobacillus casei) (P00381 whole entry): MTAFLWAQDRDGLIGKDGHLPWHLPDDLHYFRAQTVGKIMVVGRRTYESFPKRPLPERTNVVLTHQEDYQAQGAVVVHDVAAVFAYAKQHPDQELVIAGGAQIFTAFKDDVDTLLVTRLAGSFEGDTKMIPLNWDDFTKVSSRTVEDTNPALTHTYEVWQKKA
For data set [18], the system named is Serum. Nature of the data set: Prodrug conversion in rat whole serum assessed as formation of methotrexate measured after 1 hr by TLC analysis. The format is ADME. In outline:
as §2

Values after ≈ are worked out from the molar mass of the structure shown. Active and inactive are the calls of the source. No cut-off for these calls is given here.

As to `CN(C)CCCNC(=O)CC[C@H](NC(=O)c1ccc(N(C)Cc2cnc3nc(N)nc(N)c3n2)cc1)C(=O)NCCCN(C)C`, the Activity entry in the data set with Mus musculus is “Toxic”. The outcome with L1210 [1] was inactive.

Consider `CN(Cc1cnc2nc(N)nc(N)c2n1)c1ccc(C(=O)N[C@@H](CCC(=O)NCc2ccccc2)C(=O)NCc2ccccc2)cc1`, for which the Drug metabolism entry was “metabolite_notdetected” with Serum [2], “metabolite_detected” in the data set with Plasma and “metabolite_detected” in the data set on Liver. Moreover, the MST was found to be 12 days in the data set on L1210 [3]; 9 days in the data set with L1210 [6]; 15 days in the data set on L1210 [8]; 8 days in the data set on L1210 [10]; 13 days in the data set with L1210 [14]; 13 days in the data set with L1210 [15]. In the data set with L1210 [4], the ILS at 200 mg/kg was found to be 0%. In the data set with L1210 [5], the ILS at 50 mg/kg came out at 44%. Further, the values for the IC50 (in the data set with CCRF-CEM; in [11]) were 7.6 µg/mL (≈ 12 µM) and 2.5 µg/mL (≈ 3.95 µM), respectively. Besides, the ILS at 400 mg/kg in the data set with L1210 [7] is -11%. For the same molecule, in the data set with L1210 [9], the ILS at 150 mg/kg was 66%. Further, the ILS at 100 mg/kg in the data set on L1210 [12] stood at 44%. The ILS at 25 mg/kg with L1210 [13] is 33%.

Take `CN(Cc1cnc2nc(N)nc(N)c2n1)c1ccc(C(=O)N[C@@H](CCC(=O)NCCCO)C(=O)NCCCO)cc1`: the IC50 with CCRF-CEM is more than 10 µg/mL.

As for `Nc1nc(N)c2nc(CNc3ccc(C(=O)N[C@@H](CCC(=O)NCc4ccccc4)C(=O)NCc4ccccc4)cc3)cnc2n1`, in the data set on L1210 [16], the ILS at 7 mg/kg stood at 30%.

On to `CCCCCCNC(=O)CC[C@H](NC(=O)c1ccc(N(C)Cc2cnc3nc(N)nc(N)c3n2)cc1)C(=O)NCCCCCC`, for which, in the data set with CCRF-CEM, the IC50 came out at 10 µg/mL (≈ 16.1 µM).

For the molecule `CN(C)CCNC(=O)CC[C@H](NC(=O)c1ccc(N(C)Cc2cnc3nc(N)nc(N)c3n2)cc1)C(=O)NCCN(C)C`, the IC50 in the data set on CCRF-CEM was more than 10 µg/mL.

Regarding `CCCCNC(=O)CC[C@H](NC(=O)c1ccc(N(C)Cc2cnc3nc(N)nc(N)c3n2)cc1)C(=O)NCCCC`, in the data set with CCRF-CEM, the IC50 is more than 10 µg/mL.

On to `CCC(C)NC(=O)CC[C@H](NC(=O)c1ccc(N(C)Cc2cnc3nc(N)nc(N)c3n2)cc1)C(=O)NC(C)CC` (stereo partly drawn), for which the IC50 in the data set on CCRF-CEM is more than 10 µg/mL.

Consider `CCCCOC(=O)CC[C@H](NC(=O)c1ccc(N(C)Cc2cnc3nc(N)nc(N)c3n2)cc1)C(=O)OCCCC`, for which, in the data set with CCRF-CEM, the IC50 was 0.032 µg/mL (≈ 0.0565 µM). Further, in data set [17], the ID50 was 5 ×10⁻⁷ M. For the same molecule, the Drug metabolism entry in the data set on Serum [18] is given as “metabolite_detected”.

These data come from ChEMBL document CHEMBL3244060, “Methotrexate analogues. 8. Synthesis and biological evaluation of bisamide derivatives as potential prodrugs” (J Med Chem, 1977).
